ChEMBL document CHEMBL4017539, “Oral Delivery of Propofol with Methoxymethylphosphonic Acid as the Delivery Vehicle” (J Med Chem, 2017)

How the values were obtained:
[1] = Toxicity in ICR mouse assessed as death at 100 mg equiv/kg parent drug administered via oral gavage relative to control; conditions: in vivo
Summary of the method: (§1)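 Male and female ICR mice (20 ± 2 g), fasted overnight, dosed by gavage in 10% DMSO, 20% Solutol HS-15, 70% saline (n = 10/group for diastereoisomeric mixtures, n = 6/group for single diastereoisomers). Mice were placed on their backs until righting stopped. Read-outs were onset of LORR, anesthetic duration, percent with LORR and percent mortality per group.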

Mus musculus [2] = assay: Anesthetic activity in ICR mouse assessed as anesthetic duration time at 100 mg equiv/kg parent drug administered via oral gavage; format: functional; summary of the method: as §1
Mus musculus [3] = assay: Anesthetic activity in ICR mouse assessed as onset time for loss of righting reflex at 100 mg equiv/kg parent drug administered via oral gavage; format: functional; summary of the method: as §1
Mus musculus [4] = assay: Anesthetic activity in ICR mouse assessed as loss of righting reflex at 100 mg equiv/kg parent drug administered via oral gavage relative to control; format: functional; summary of the method: as §1
Mus musculus [5] = assay: Anesthetic activity in ICR mouse assessed as anesthetic duration time at 200 mg equiv/kg parent drug administered via oral gavage; format: functional; summary of the method: as §1
[6] = Toxicity in ICR mouse assessed as death at 200 mg equiv/kg parent drug administered via oral gavage relative to control; conditions: in vivo; summary of the method: as §1
Mus musculus [7] = assay: Anesthetic activity in ICR mouse assessed as onset time for loss of righting reflex at 200 mg equiv/kg parent drug administered via oral gavage; format: functional; summary of the method: as §1
Mus musculus [8] = assay: Anesthetic activity in ICR mouse assessed as loss of righting reflex at 200 mg equiv/kg parent drug administered via oral gavage relative to control; format: functional; summary of the method: as §1
in vivo [9] = conditions: Beagle, dog, iv, 3 mg/kg
in vivo [10] = conditions: Beagle, dog, po, 6.9 mg/kg
[11] = Half life in Beagle dog at 3 mg/kg, iv administered as single bolus dose by LC-MS/MS analysis; conditions: in vivo
in vivo [12] = conditions: Beagle, dog, iv, 3 mg/kg; remark: listed apart in the source
in vivo [13] = conditions: Beagle, dog, po, 6.9 mg/kg; remark: listed apart in the source
[14] = Half life in Beagle dog at 6.9 mg/kg, po by LC-MS/MS analysis; conditions: in vivo
in vivo [15] = conditions: Beagle, dog, po, 6.9 mg/kg; remark: listed apart in the source
[16] = Half life in Beagle dog at 2 mg/kg, iv administered as single bolus dose by LC-MS/MS analysis; format: ADME, organism-based, Canis lupus familiaris; conditions: in vivo
Summary of the method: (§2)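 Beagle dogs (n=3/group) received a single i.v. bolus of parent drug, then after a one-week washout received the prodrug i.g. in 5% DMSO, 5% Solutol HS-15 (30%, w/v), 90% saline. Heparinized blood was taken to 24 h, and plasma was obtained at 2–8 °C and stored at -80 °C. Parent drug was measured by LC-MS/MS and analysed non-compartmentally. Oral bioavailability was oral versus i.v. exposure to the active compound.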

[17] = AUC (0 to t) in Beagle dog at 2 mg/kg, iv administered as single bolus dose by LC-MS/MS analysis; format: ADME, organism-based, Canis lupus familiaris; conditions: in vivo
[18] = Cmax in Beagle dog at 2 mg/kg, iv administered as single bolus dose by LC-MS/MS analysis; format: ADME, organism-based, Canis lupus familiaris; parameters: dose 2 mg/kg, route intravenous; conditions: in vivo; summary of the method: as §2
[19] = Half life in Beagle dog at 10 mg/kg, po by LC-MS/MS analysis; format: ADME, organism-based, Canis lupus familiaris; conditions: in vivo; summary of the method: as §2
[20] = Oral bioavailability in Beagle dog at 10 mg/kg by LC-MS/MS analysis; format: ADME, organism-based, Canis lupus familiaris; conditions: in vivo; summary of the method: as §2
[21] = Cmax in Beagle dog at 1 mg/kg, iv administered as single bolus dose by LC-MS/MS analysis; format: ADME, organism-based, Canis lupus familiaris; parameters: dose 1 mg/kg, route intravenous; conditions: in vivo; summary of the method: as §2
[22] = Half life in Beagle dog at 1 mg/kg, iv administered as single bolus dose by LC-MS/MS analysis; format: ADME, organism-based, Canis lupus familiaris; conditions: in vivo; summary of the method: as §2
[23] = AUC (0 to t) in Beagle dog at 10 mg/kg, po by LC-MS/MS analysis; format: ADME, organism-based, Canis lupus familiaris; conditions: in vivo
[24] = Cmax in Beagle dog at 10 mg/kg, po by LC-MS/MS analysis; format: ADME, organism-based, Canis lupus familiaris; parameters: dose 10 mg/kg, route oral; conditions: in vivo; summary of the method: as §2
[25] = AUC (0 to t) in Beagle dog at 1 mg/kg, iv administered as single bolus dose by LC-MS/MS analysis; format: ADME, organism-based, Canis lupus familiaris; conditions: in vivo
[26] = Half life in Beagle dog at 0.2 mg/kg, iv administered as single bolus dose by LC-MS/MS analysis; format: ADME, organism-based, Canis lupus familiaris; conditions: in vivo
Summary of the method: (§3)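 Beagle dogs (n=3/group) received the parent drug as an intravenous bolus. Heparinized blood was drawn pre-dose and at 2, 5, 10, 20 and 30 min and 1, 2, 4, 6, 8, 10, 12 and 24 h. Plasma was separated by centrifugation at 2–8 °C and stored at -80 °C. Parent drug was measured by LC-MS/MS, and parameters were derived by non-compartmental analysis.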

[27] = AUC (0 to t) in Beagle dog at 0.2 mg/kg, iv administered as single bolus dose by LC-MS/MS analysis; format: ADME, organism-based, Canis lupus familiaris; conditions: in vivo
[28] = Cmax in Beagle dog at 0.2 mg/kg, iv administered as single bolus dose by LC-MS/MS analysis; format: ADME, organism-based, Canis lupus familiaris; parameters: dose 0.2 mg/kg, route intravenous; conditions: in vivo; summary of the method: as §3
Mus musculus [29] = assay: Sleep promoting activity in ICR mouse assessed as pentobarbital induced sleep time at 75 mg/kg, po administered 5 mins before pentobarbital injection (reference value: 33 +/- 20 min); format: functional
Summary of the method: (§4)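 Fasted male and female ICR mice (n=10/group) received vehicle or 55, 65 or 75 mg/kg orally in 10% DMSO, 20% Solutol HS-15 (30%, w/v), 70% saline, 5 min before pentobarbital 40 mg/kg i.p. Sleep duration ran from falling asleep to recovery of the righting reflex. Data are mean ± SEM versus vehicle.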

Mus musculus [30] = assay: Sleep promoting activity in ICR mouse assessed as pentobarbital induced sleep time at 65 mg/kg, po administered 5 mins before pentobarbital injection (reference value: 33 +/- 20 min); format: functional; summary of the method: as §4
Mus musculus [31] = assay: Sleep promoting activity in po dosed ICR mouse assessed as increase in pentobarbital induced sleep time administered 5 mins before pentobarbital injection; format: functional, organism-based; summary of the method: as §4

| Structure (SMILES) | Time (Mus musculus [5]) | mortality [6] | Time (Mus musculus [7]) | Activity (Mus musculus [8]) | other results |
| --- | --- | --- | --- | --- | --- |
| CCOC(=O)[C@H](C)NP(=O)(COC)Oc1c(C(C)C)cccc1[C@H](C)C1CC1 (stereo partly specified) | – | – | – | – | mortality [1]: 50%; Time (Mus musculus [2]): 74.44 min; Time (Mus musculus [3]): 4.49 min; Activity (Mus musculus [4]): 100% |
| CCOC(=O)CNP(=O)(COC)Oc1c(C(C)C)cccc1C(C)C (stereo unspecified) | 32.48 min | 0% | 14.37 min | 70% | – |
| CCOC(=O)[C@H](C)N[P@](=O)(COC)Oc1c(C(C)C)cccc1[C@H](C)C1CC1 | – | – | – | – | mortality [1]: 0%; Time (Mus musculus [2]): 107.68 min; Time (Mus musculus [3]): 3.98 min; Activity (Mus musculus [4]): 100% |
| CC(C)c1cccc(C(C)C)c1O [PROPOFOL] | – | – | – | – | Cmax (in vivo [9]): 2050 ng/mL; bioavailability (in vivo [10]): 7.3%; half-life [11]: 12 min; AUC(0-t) (in vivo [12]): 616 ng·h/mL; AUC(0-t) (in vivo [13]): 102 ng·h/mL; half-life [14]: 38.4 min; Cmax (in vivo [15]): 97 ng/mL |
| COCP(=O)(N[C@@H](C)C(=O)OCc1ccccc1)Oc1c(C(C)C)cccc1C(C)C (stereo partly specified) | 94.61 min | 10% | 9.34 min | 50% | – |
| CCOC(=O)C(C)(C)NP(=O)(COC)Oc1c(C(C)C)cccc1C(C)C (stereo unspecified) | 115.9 min | 20% | 6.74 min | 100% | – |
| CCOC(=O)[C@@H](C)NP(=O)(COC)Oc1c(C(C)C)cccc1C(C)C (stereo partly specified) | 44.8 min | 10% | 9.48 min | 100% | – |
| CCOC(=O)[C@H](C)N[P@@](=O)(COC)Oc1c(C(C)C)cccc1[C@H](C)C1CC1 | – | – | – | – | mortality [1]: 17%; Time (Mus musculus [2]): 85.23 min; Time (Mus musculus [3]): 4.35 min; Activity (Mus musculus [4]): 100% |
| CCOC(=O)[C@H](C)NP(=O)(CN1CCOCC1)Oc1c(C(C)C)cccc1C(C)C (stereo partly specified) | 16.18 min | 10% | 7.65 min | 60% | – |
| CCc1c2c(nc3ccc(O)cc13)-c1cc3c(c(=O)n1C2)COC(=O)[C@]3(O)CC [7-ETHYL-10-HYDROXYCAMPTOTHECIN] | – | – | – | – | half-life [16]: 160 min; AUC(0-t) [17]: 410 ng·h/mL; Cmax [18]: 983 ng/mL |
| C=CCN1CC[C@]23c4c5ccc(O)c4O[C@H]2C(=O)CC[C@@]3(O)[C@H]1C5 [NALOXONE] | – | – | – | – | half-life [19]: 539 min; bioavailability [20]: 9.6%; Cmax [21]: 196 ng/mL; half-life [22]: 22.8 min; AUC(0-t) [23]: 117 ng·h/mL; Cmax [24]: 43 ng/mL; AUC(0-t) [25]: 122 ng·h/mL |
| CC(C)c1cccc([C@H](C)C2CC2)c1O [CIPEPOFOL] | – | – | – | – | half-life [19]: 26.4 min; half-life [16]: 12 min; bioavailability [20]: 7.7%; AUC(0-t) [17]: 417 ng·h/mL; Cmax [18]: 1610 ng/mL; AUC(0-t) [23]: 162 ng·h/mL; Cmax [24]: 233 ng/mL |
| CCOC(=O)[C@H](C)NP(=O)(CO)Oc1c(C(C)C)cccc1C(C)C (stereo partly specified) | 19.19 min | 10% | 6.91 min | 40% | – |
| CCOC(=O)[C@H](C)NP(=O)(COC)Oc1c(C(C)C)cccc1C(C)C (stereo partly specified) | 60.31 min | 10% | 4.5 min | 100% | – |
| C[C@]12CC[C@@H]3c4ccc(O)cc4CC[C@H]3[C@@H]1CC[C@@H]2O [ESTRADIOL] | – | – | – | – | half-life [26]: 16.2 min; AUC(0-t) [27]: 28 ng·h/mL; Cmax [28]: 76 ng/mL |
| COCP(=O)(N[C@@H](C)C(=O)OCC(C)C)Oc1c(C(C)C)cccc1C(C)C (stereo partly specified) | 24.47 min | 10% | 8.36 min | 100% | – |
| CCOC(=O)[C@H](C)N[P@](=O)(COC)Oc1c(C(C)C)cccc1C(C)C | 40.1 min | 0% | 4.38 min | 100% | Time (Mus musculus [29]): 82 min; Time (Mus musculus [30]): 69 min; Activity (Mus musculus [31]): Dose-dependent effect |
| COCP(=O)(N[C@@H](C)C(=O)OC(C)C)Oc1c(C(C)C)cccc1C(C)C (stereo partly specified) | 59.38 min | 0% | 12.7 min | 40% | – |
| CCOC(=O)[C@H](C)N[P@@](=O)(COC)Oc1c(C(C)C)cccc1C(C)C | 47.24 min | 0% | 9.68 min | 33% | – |
